Measured values taken from ChEMBL document CHEMBL2146414, “Lignan derivatives from Krameria lappacea roots inhibit acute inflammation in vivo and pro-inflammatory mediators in vitro” (J Nat Prod, 2011).
Calls of active or inactive are those of the source. The rule behind the calls is not given here.

Tests used:
[1] = target: T1, Prostaglandin G/H synthase 2 (Ovis aries, UniProt P79208); test: Inhibition of sheep placental COX2 assessed as PGE2 production by enzyme immunoassay
T1 sequence (P79208 whole entry): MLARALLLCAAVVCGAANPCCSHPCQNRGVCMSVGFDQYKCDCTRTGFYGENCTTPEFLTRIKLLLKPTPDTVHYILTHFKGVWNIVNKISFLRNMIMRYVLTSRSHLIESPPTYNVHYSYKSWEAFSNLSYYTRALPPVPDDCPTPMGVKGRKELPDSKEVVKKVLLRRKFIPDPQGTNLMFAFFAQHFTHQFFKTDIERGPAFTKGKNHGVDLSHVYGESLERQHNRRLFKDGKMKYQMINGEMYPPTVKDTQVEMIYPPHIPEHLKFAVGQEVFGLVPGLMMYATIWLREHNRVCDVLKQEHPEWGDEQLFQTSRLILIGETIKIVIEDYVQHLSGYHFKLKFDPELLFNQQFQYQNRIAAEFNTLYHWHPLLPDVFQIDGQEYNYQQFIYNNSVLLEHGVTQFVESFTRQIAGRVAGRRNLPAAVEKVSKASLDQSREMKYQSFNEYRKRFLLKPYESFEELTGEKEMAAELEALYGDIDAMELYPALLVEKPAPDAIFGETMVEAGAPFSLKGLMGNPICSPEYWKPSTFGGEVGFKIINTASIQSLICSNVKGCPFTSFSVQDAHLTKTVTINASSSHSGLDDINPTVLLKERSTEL

[2] = target: T2, Inhibitor of nuclear factor kappa-B kinase subunit beta (Homo sapiens) (UniProt O14920); test: Inhibition of human IKK2 assessed as reduction in substrate phosphorylation at 10 uM by ELISA
T2 sequence (whole entry): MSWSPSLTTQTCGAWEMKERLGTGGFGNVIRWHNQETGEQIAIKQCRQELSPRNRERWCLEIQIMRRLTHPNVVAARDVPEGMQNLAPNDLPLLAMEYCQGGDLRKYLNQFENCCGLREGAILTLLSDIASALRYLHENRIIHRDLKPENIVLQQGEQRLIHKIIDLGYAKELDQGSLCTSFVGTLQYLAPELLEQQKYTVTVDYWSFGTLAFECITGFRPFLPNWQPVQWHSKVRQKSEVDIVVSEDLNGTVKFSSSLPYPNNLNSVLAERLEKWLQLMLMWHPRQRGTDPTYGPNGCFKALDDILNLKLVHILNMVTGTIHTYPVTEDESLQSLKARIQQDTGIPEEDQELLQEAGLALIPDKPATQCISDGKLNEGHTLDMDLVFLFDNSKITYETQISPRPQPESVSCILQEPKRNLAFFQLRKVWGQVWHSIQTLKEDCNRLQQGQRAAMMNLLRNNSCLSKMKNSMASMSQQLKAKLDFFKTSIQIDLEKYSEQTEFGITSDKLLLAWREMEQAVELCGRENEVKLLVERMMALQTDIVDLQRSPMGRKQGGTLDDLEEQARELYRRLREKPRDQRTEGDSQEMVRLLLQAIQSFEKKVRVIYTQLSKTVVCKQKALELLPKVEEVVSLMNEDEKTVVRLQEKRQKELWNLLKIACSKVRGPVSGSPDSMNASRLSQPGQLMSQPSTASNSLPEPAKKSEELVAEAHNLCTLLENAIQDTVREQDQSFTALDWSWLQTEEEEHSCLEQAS

Mus musculus [3] = test: Antiinflammatory activity in CD1 mouse ear dermatitis model assessed as inhibition of Croton oil-induced ear edema at 1 umol administered topically per cm'2 of ear measured after induction of dermatitis relative to untreated control; format: functional
Method in brief: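 Male CD-1 mice (28–32 g), anesthetized with ketamine 145 mg/kg i.p.; right ear (about 1 cm2) given 80 μg croton oil in 15 μL acetone, with test substance co-applied in acetone; left ear left untreated. Controls received irritant only. 6 mm punches taken from both ears; edema = weight difference treated minus untreated; % inhibition vs controls. ID50 by graphic interpolation of log dose–effect curves; ANOVA with Dunnett's test.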

[4] = target: T3, Polyunsaturated fatty acid 5-lipoxygenase (Homo sapiens, UniProt P09917); test: Inhibition of 5-lipoxygenase in human neutrophils assessed as inhibition of LTB4 production
T3 sequence (P09917 whole entry): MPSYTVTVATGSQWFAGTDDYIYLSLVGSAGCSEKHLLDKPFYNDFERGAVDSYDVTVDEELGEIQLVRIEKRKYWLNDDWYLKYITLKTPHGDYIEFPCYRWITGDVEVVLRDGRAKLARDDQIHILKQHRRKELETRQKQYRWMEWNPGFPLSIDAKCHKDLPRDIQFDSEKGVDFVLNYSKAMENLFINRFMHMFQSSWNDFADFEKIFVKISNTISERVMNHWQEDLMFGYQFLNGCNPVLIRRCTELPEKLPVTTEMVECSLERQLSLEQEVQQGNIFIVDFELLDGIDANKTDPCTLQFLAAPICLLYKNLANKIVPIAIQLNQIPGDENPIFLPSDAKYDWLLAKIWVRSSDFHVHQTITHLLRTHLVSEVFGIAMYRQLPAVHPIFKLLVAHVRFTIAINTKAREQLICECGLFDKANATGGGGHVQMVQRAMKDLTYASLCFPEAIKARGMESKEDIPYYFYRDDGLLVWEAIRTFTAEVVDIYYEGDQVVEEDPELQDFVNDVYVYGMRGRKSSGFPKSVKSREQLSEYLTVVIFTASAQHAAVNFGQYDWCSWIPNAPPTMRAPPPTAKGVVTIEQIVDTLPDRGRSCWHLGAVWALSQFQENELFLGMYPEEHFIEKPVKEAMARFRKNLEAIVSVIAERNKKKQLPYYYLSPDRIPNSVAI
Method in brief: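 Stimulated human neutrophilic granulocytes; 5-LO-mediated LTB4 formation measured; samples dissolved in ethanol. IC50 from at least three concentrations, duplicates, at least three independent experiments, by nonlinear regression.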

Mus musculus [5] = test: Antiinflammatory activity in CD1 mouse ear dermatitis model assessed as inhibition of Croton oil-induced ear edema administered topically per cm'2 of ear measured after induction of dermatitis relative to untreated control; format: functional
[6] = target: T4, Peroxisome proliferator-activated receptor alpha (Homo sapiens) (UniProt Q07869); test: Activation of PPARalpha transfected in HEK293 cells at 10 uM after 18 hrs by firefly luciferase reporter gene-based luminescence assay; format: cell-based
T4 sequence (whole entry): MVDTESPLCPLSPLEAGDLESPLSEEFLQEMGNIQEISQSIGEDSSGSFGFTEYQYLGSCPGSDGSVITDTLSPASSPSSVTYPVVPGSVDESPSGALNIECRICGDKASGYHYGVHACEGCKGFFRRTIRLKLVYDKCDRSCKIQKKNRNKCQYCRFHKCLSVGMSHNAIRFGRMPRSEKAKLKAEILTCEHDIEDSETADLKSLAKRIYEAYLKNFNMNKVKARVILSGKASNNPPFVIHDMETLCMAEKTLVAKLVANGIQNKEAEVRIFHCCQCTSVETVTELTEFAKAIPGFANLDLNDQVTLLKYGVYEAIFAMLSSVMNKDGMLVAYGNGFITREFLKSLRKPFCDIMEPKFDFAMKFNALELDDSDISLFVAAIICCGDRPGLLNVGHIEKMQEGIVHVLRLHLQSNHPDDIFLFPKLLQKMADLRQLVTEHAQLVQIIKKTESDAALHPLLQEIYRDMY

SMILES | IC50 [1] | inhibition [2] | inhibition (INH) (Mus musculus [3]) | IC50 [4] | ID50 (Mus musculus [5]) | Activity [6]
COc1ccc(-c2cc3cc(CCCO)ccc3o2)c(O)c1 | > 50 µM | inactive | 67% | 27.2 µM | 0.36 umol/cm2 | inactive
C/C=C/c1ccc2c(c1)[C@@H](C)[C@H](c1ccc(O)cc1)O2 | > 50 µM | inactive | 81% | 18.4 µM | – | inactive
C[C@@H]1[C@H](C)[C@@H](c2ccc(O)cc2)O[C@@H]1c1ccc(O)cc1 | > 50 µM | inactive | 67% | > 50 µM | 0.46 umol/cm2 | inactive
C/C=C/c1ccc2oc(-c3ccc(O)cc3OC)cc2c1 [RATANIAPHENOL III] | 7.6 µM | inactive | 70% | > 50 µM | 0.48 umol/cm2 | inactive
C/C=C/c1ccc2oc(-c3ccc(O)cc3)c(C)c2c1 [RATANIAPHENOL II] | 1.7 µM | inactive | 75% | > 50 µM | 0.4 umol/cm2 | inactive
C/C=C/c1ccc2oc(-c3ccc(OC)cc3O)cc2c1 [RATANIAPHENOL I] | > 50 µM | inactive | 64% | > 50 µM | 0.57 umol/cm2 | inactive
C/C=C/c1ccc2c(c1)[C@H](CO)[C@@H](c1ccc(O)cc1)O2 | > 50 µM | inactive | 75% | > 50 µM | 0.42 umol/cm2 | inactive
C/C=C/c1ccc2oc(-c3ccc(O)cc3)cc2c1 | 2 µM | inactive | 74% | > 50 µM | 0.44 umol/cm2 | inactive
C/C=C/c1ccc2oc(-c3ccc(O)cc3O)cc2c1 | 7.1 µM | inactive | 64% | > 50 µM | 0.6 umol/cm2 | inactive
COc1cc(O)ccc1-c1cc2cc(CCCO)ccc2o1 | > 50 µM | inactive | 75% | 41.4 µM | 0.45 umol/cm2 | inactive
C[C@@H]1[C@H](C)[C@@H](c2ccc(O)cc2)O[C@H]1c1ccc(O)cc1 | > 50 µM | inactive | 72% | > 50 µM | 0.36 umol/cm2 | inactive
